In ChEMBL document CHEMBL1154037, “In vivo targeting of tumor-associated carbonic anhydrases using acetazolamide derivatives” (Bioorg Med Chem Lett, 2009):
Activity calls are given as the source filed them. No cut-off for these calls is given here.

Legend:
Homo sapiens [1] = experiment: Antitumor activity against human SK-RC-52 cells xenografted BALB/c nu/nu mouse assessed as inhibition of tumor growth at 20 mg/kg, ip; type: functional, organism-based; parameters: dose 20 mg/kg
Mus musculus [2] = experiment: Toxicity in human SK-RC-52 cells xenografted BALB/c nu/nu mouse assessed as effect on body weight at 20 mg/kg, ip; type: organism-based; parameters: dose 20 mg/kg, route intraperitoneal; conditions: in vivo
Carbonic anhydrase 9 [3] = molecular target: T1, Carbonic anhydrase 9 (Homo sapiens, UniProt Q16790); experiment: Binding affinity to human CA9 catalytic domain by isothermal titration calorimetry
Albumin = Albumin (Homo sapiens, UniProt P02768); experiment: Binding affinity to HSA by isothermal titration calorimetry; type: ADME
Blood [4] = experiment: Drug level in human LS 174T cells xenografted BALB/c nu/nu mouse blood at 0.5 umol. iv; type: ADME, cell-based, LS174T; conditions: in vivo, read-out: Drug uptake
Summary of the method: (§1)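 A bolus i.v. injection of 340 µg (0.5 µmol) was given to tumor-bearing mice. Blood concentration was estimated immediately at the end of the bolus injection.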

Blood [5] = experiment: Drug level in human SK-RC-52 cells xenografted BALB/c nu/nu mouse blood at 0.5 umol. iv; type: ADME, cell-based; conditions: read-out: Drug uptake; summary of the method: as §1
Homo sapiens [6] = experiment: Antitumor activity against human SK-RC-52 cells xenografted BALB/c nu/nu mouse assessed as inhibition of tumor growth at 340 ug, iv administered as 5 weekly injection schedule for 3 consecutive weeks; type: functional, organism-based
Summary of the method: (§2)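 Subcutaneous xenografts in Balb/c nude mice, n = 5 per group. Dosing was 340 µg (17 mg/kg, 0.5 µmol) per injection i.v. Vehicle was saline with 15% (v/v) DMSO, and controls received vehicle alone. Read-out was tumor volume over time, given as mean ± SE.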

Mus musculus [7] = experiment: Toxicity in human SK-RC-52 cells xenografted BALB/c nu/nu mouse assessed as effect on body weight at 340 ug, iv administered as 5 weekly injection schedule for 3 consecutive weeks; type: organism-based; conditions: in vivo
Summary of the method: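 SK-RC-52 xenografted Balb/c nude mice, n = 5, given 340 µg (17 mg/kg) per injection i.v. in saline with 15% (v/v) DMSO. Body weight was monitored during therapy and expressed as % of body weight on day 1 of treatment.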

LS174T [8] = experiment: Antitumor activity against human LS 174T cells xenografted BALB/c nu/nu mouse assessed as inhibition of tumor growth at 340 ug, iv administered as 5 weekly injection schedule for 2 consecutive weeks; type: functional, organism-based; summary of the method: as §2
Mus musculus [9] = experiment: Drug uptake in human LS 174T cells xenografted BALB/c nu/nu mouse at 1.26 umol, iv after 1 hr; type: ADME, organism-based, LS174T; conditions: in vivo
Summary of the method: (§3)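 Balb/c nu/nu mice carried subcutaneous LS174T tumors of about 500 mg. They received 680 µg (1.26 µmol) of fluorescent compound in the tail vein and were sacrificed 1 h or 2 h later. Fluorescence microscopy was done on 10 µm sections of tumor, muscle, heart, lung, intestine, spleen, kidney and liver. Exposures were 900 ms (1 h) and 1100 ms (2 h).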

[10] = Drug uptake in human LS 174T cells assessed as increase in fluorescence intensity at 3 uM by FACS method relative to untreated control; type: ADME, cell-based; conditions: ls174t
Summary of the method: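 LS174T cells were incubated with fluorescein-labelled compound at 0.26 or 3 µM and analysed by flow cytometry in the FITC channel. Mean fluorescence was compared with unstained cells. Free FAM served as a dye control, and polyclonal anti-CA IX staining confirmed antigen presence.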

Mus musculus [11] = experiment: Drug uptake in human LS 174T cells xenografted BALB/c nu/nu mouse at 1.26 umol, iv after 2 hrs; type: ADME, organism-based, LS174T; conditions: in vivo; summary of the method: as §3
Kidney = experiment: Drug uptake in human LS 174T cells xenografted BALB/c nu/nu mouse kidney at 1.26 umol, iv after 1 hr; type: ADME, organism-based, LS174T; conditions: in vivo; summary of the method: as §3
Liver = experiment: Drug uptake in human LS 174T cells xenografted BALB/c nu/nu mouse liver at 1.26 umol, iv after 1 hr; type: ADME, organism-based, LS174T; conditions: in vivo; summary of the method: as §3
Intestine = experiment: Drug uptake in human LS 174T cells xenografted BALB/c nu/nu mouse intestine at 1.26 umol, iv after 1 hr; type: ADME, organism-based, LS174T; conditions: in vivo; summary of the method: as §3
Carbonic anhydrase 9 [12] = molecular target: T1, Carbonic anhydrase 9; experiment: Inhibition of human CA9 catalytic domain using 4-nitrophenylacetate substrate by colorimetry
Summary of the method: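 CA IX esterase activity was measured colorimetrically via conversion of 4-nitrophenylacetate and reported as Ki. Line 15 was run in the presence of 10 µM mouse serum albumin.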

LS174T [13] = experiment: Antitumor activity against human LS 174T cells xenografted BALB/c nu/nu mouse assessed as inhibition of tumor growth at 25 mg/kg, ip; type: functional, organism-based; parameters: dose 25 mg/kg
Summary of the method: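 Balb/c nude mice with subcutaneous LS174T human colorectal xenografts, dosed i.p. at 25 mg/kg/day. Vehicle controls received saline containing 15% (v/v) DMSO i.v. Tumor growth was followed as mean tumor volume ± SE, n = 5 per group. Body weight was also tracked as % of day-1 weight.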

Mus musculus [14] = experiment: Toxicity in human SK-RC-52 cells xenografted BALB/c nu/nu mouse assessed as effect on body weight at 25 mg/kg, ip; type: organism-based; parameters: dose 25 mg/kg, route intraperitoneal; conditions: in vivo

Chain of Albumin (P02768 whole entry): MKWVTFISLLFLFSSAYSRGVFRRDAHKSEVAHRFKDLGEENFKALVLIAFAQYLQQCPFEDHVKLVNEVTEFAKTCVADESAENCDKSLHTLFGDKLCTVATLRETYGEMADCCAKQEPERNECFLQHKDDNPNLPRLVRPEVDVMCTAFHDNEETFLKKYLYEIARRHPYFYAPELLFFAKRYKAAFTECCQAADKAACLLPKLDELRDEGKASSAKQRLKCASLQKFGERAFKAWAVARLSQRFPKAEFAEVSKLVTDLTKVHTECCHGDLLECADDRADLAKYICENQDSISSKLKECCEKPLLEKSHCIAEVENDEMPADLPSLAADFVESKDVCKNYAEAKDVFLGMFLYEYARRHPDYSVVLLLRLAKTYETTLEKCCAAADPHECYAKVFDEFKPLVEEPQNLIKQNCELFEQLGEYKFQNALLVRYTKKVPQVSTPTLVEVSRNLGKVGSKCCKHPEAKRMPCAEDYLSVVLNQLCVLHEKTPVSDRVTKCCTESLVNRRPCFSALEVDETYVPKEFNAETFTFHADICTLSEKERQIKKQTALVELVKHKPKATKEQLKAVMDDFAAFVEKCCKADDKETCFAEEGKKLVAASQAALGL

CCN(CC)CCNC(=O)c1c(C)[nH]c(/C=C2\C(=O)Nc3ccc(F)cc32)c1C [SUNITINIB]
Activity (Homo sapiens [1]): Active
Activity (Mus musculus [2]): Non-toxic

NS(=O)(=O)c1nnc(NC(=O)CCC(=O)NC(CCCCNC(=O)CCCc2ccc(I)cc2)C(=O)O)s1 (stereo not drawn)
Kd (Carbonic anhydrase 9 [3]): 3.2 nM
Kd (Albumin): 820 nM
concentration (Blood [4]): 250 µM
concentration (Blood [5]): 250 µM
Activity (Homo sapiens [6]): Active
Activity (Mus musculus [7]): Non-toxic
Activity (LS174T [8]): inactive

NS(=O)(=O)c1nnc(NC(=O)c2ccc(-c3c4ccc(=O)cc-4oc4cc(O)ccc34)c(C(=O)O)c2)s1
Drug uptake (Mus musculus [9]): Active
fold change (FC) [10]: > 10
Drug uptake (Mus musculus [11]): Active
Drug uptake (Kidney): Active
Drug uptake (Liver): Active
Drug uptake (Intestine): Active
Ki (Carbonic anhydrase 9 [12]): 220 nM

O=c1[nH]cc(F)c(=O)[nH]1 [FLUOROURACIL]
Activity (LS174T [13]): Active
Activity (Mus musculus [14]): Toxic
